What was measured:
[1] = Inhibition of bovine brain tubulin polymerization after 30 mins by turbidimetry analysis; design: species or system Bos taurus
Outline: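 Lyophilized bovine brain tubulin (97%) reconstituted to 5 mg/mL in 80 mM PIPES pH 6.9, 2 mM MgCl₂, 0.5 mM EGTA, 1.0 mM GTP and 5% glycerol. Compound in DMSO was added to this solution in a quartz cuvette at 0 °C. Assembly was followed as the rise in absorbance at 340 nm at 37 °C. IC₅₀ is the molar concentration halving the extent of assembly after 30 min.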

[2] = Cell cycle arrest in mouse DA1-3b cells assessed as accumulation at G2/M phase after 24 hrs using propidium iodide staining by cytofluorometry; type: functional, cell-based
Outline: (§1)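 DA1-3b murine leukemia cells were exposed to the compound for 24 h. They were then stained in a solution containing propidium iodide (50 µg/mL) and RNase A (0.5 mg/mL) and analysed on a FACScan cytofluorometer. The percentage of cells in each cell-cycle phase was reported, with several compound concentrations tested.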

OVCAR-3 = assay: Cytotoxicity against human OVCAR3 cells after 48 hrs by sulforhodamine B assay; type: functional; conditions: OVCAR-3, 48 h
[3] = Cell cycle arrest in mouse DA1-3b cells assessed as accumulation at S phase at 10^-5 M after 24 hrs using propidium iodide staining by cytofluorometry (reference value: 28.0 %); type: functional, cell-based; outline: as §1
EKVX = assay: Cytotoxicity against human EKVX cells after 48 hrs by sulforhodamine B assay; type: functional
UACC-62 = assay: Cytotoxicity against human UACC62 cells after 48 hrs by sulforhodamine B assay; type: functional; conditions: UACC-62, 48 h
NCI-H522 = assay: Cytotoxicity against human NCI-H522 cells after 48 hrs by sulforhodamine B assay; type: functional; conditions: NCI-H522, 48 h
CCRF-CEM = assay: Cytotoxicity against human CCRF-CEM cells after 48 hrs by sulforhodamine B assay; type: functional
SK-MEL-2 = assay: Cytotoxicity against human SK-MEL-2 cells after 48 hrs by sulforhodamine B assay; type: functional; conditions: SK-MEL-2, 48 h
CAKI-1 = assay: Cytotoxicity against human Caki1 cells after 48 hrs by sulforhodamine B assay; type: functional; conditions: CAKI-1, 48 h
A549 [4] = assay: Cytotoxicity against human A549 cells after 48 hrs by sulforhodamine B assay; type: functional; conditions: A549, 48 h
M14 = assay: Cytotoxicity against human M14 cells after 48 hrs by sulforhodamine B assay; type: functional; conditions: M14, 48 h
HL-60 = assay: Cytotoxicity against human HL60 cells after 48 hrs by sulforhodamine B assay; type: functional; conditions: HL-60, 48 h
NCI-H322M = assay: Cytotoxicity against human NCI-H322M cells after 48 hrs by sulforhodamine B assay; type: functional
SK-OV-3 = assay: Cytotoxicity against human SKOV3 cells after 48 hrs by sulforhodamine B assay; type: functional; conditions: SK-OV-3, 48 h
COLO 205 = assay: Cytotoxicity against human COLO205 cells after 48 hrs by sulforhodamine B assay; type: functional; conditions: COLO 205, 48 h
HT-29 = assay: Cytotoxicity against human HT29 cells after 48 hrs by sulforhodamine B assay; type: functional; conditions: HT-29, 48 h
[5] = Cell cycle arrest in mouse DA1-3b cells assessed as accumulation at S phase at 10^-6 M after 24 hrs using propidium iodide staining by cytofluorometry (reference value: 28.0 %); type: functional, cell-based; outline: as §1
SF-295 = assay: Cytotoxicity against human SF295 cells after 48 hrs by sulforhodamine B assay; type: functional; conditions: SF-295, 48 h
NCI-H460 = assay: Cytotoxicity against human NCI-H460 cells after 48 hrs by sulforhodamine B assay; type: functional; conditions: NCI-H460, 48 h
UO-31 = assay: Cytotoxicity against human UO31 cells after 48 hrs by sulforhodamine B assay; type: functional; conditions: UO-31, 48 h
[6] = Cell cycle arrest in mouse DA1-3b cells assessed as accumulation at G1 phase at 10^-4 M after 24 hrs using propidium iodide staining by cytofluorometry (reference value: 52.2 %); type: functional, cell-based; outline: as §1
SN12C = assay: Cytotoxicity against human SN12C cells after 48 hrs by sulforhodamine B assay; type: functional
[7] = Cell cycle arrest in mouse DA1-3b cells assessed as accumulation at G1 phase at 10^-6 M after 24 hrs using propidium iodide staining by cytofluorometry (reference value: 52.2 %); type: functional, cell-based; outline: as §1
A549 [8] = assay: Cytotoxicity against human A549/ATCC cells after 48 hrs by sulforhodamine B assay; type: functional; conditions: A549, 48 h
[9] = Cell cycle arrest in mouse DA1-3b cells assessed as accumulation at G2/M phase at 10^-4 M after 24 hrs using propidium iodide staining by cytofluorometry (reference value: 18.0 %); type: functional, cell-based; outline: as §1
KM12 = assay: Cytotoxicity against human KM12 cells after 48 hrs by sulforhodamine B assay; type: functional; conditions: KM12, 48 h
MCF7 = assay: Cytotoxicity against human MCF7 cells after 48 hrs by sulforhodamine B assay; type: functional; conditions: MCF7, 48 h
RXF 393 = assay: Cytotoxicity against human RXF393 cells after 48 hrs by sulforhodamine B assay; type: functional; conditions: RXF 393, 48 h
SK-MEL-28 = assay: Cytotoxicity against human SK-MEL-28 cells after 48 hrs by sulforhodamine B assay; type: functional; conditions: SK-MEL-28, 48 h
DU-145 = assay: Cytotoxicity against human DU145 cells after 48 hrs by sulforhodamine B assay; type: functional; conditions: DU-145, 48 h
OVCAR-5 = assay: Cytotoxicity against human OVCAR5 cells after 48 hrs by sulforhodamine B assay; type: functional; conditions: OVCAR-5, 48 h
SF-268 = assay: Cytotoxicity against human SF268 cells after 48 hrs by sulforhodamine B assay; type: functional; conditions: SF-268, 48 h
MDA-MB-468 = assay: Cytotoxicity against human MDA-MB-468 cells after 48 hrs by sulforhodamine B assay; type: functional; conditions: MDA-MB-468, 48 h
[10] = Cell cycle arrest in mouse DA1-3b cells assessed as accumulation at S phase at 10^-4 M after 24 hrs using propidium iodide staining by cytofluorometry (reference value: 28.0 %); type: functional, cell-based; outline: as §1
SF-539 = assay: Cytotoxicity against human SF539 cells after 48 hrs by sulforhodamine B assay; type: functional; conditions: SF-539, 48 h
MDA-MB-231 = assay: Cytotoxicity against human MDA-MB-231/ATCC cells after 48 hrs by sulforhodamine B assay; type: functional; conditions: MDA-MB-231, 48 h
OVCAR-4 = assay: Cytotoxicity against human OVCAR4 cells after 48 hrs by sulforhodamine B assay; type: functional; conditions: OVCAR-4, 48 h
K562 = assay: Cytotoxicity against human K562 cells after 48 hrs by sulforhodamine B assay; type: functional; conditions: K562, 48 h
[11] = Cell cycle arrest in mouse DA1-3b cells assessed as accumulation at G1 phase at 10^-5 M after 24 hrs using propidium iodide staining by cytofluorometry (reference value: 52.2 %); type: functional, cell-based; outline: as §1
Hs-578T = assay: Cytotoxicity against human HS578T cells after 48 hrs by sulforhodamine B assay; type: functional
[12] = Cell cycle arrest in mouse DA1-3b cells assessed as accumulation at sub-G1 phase at 10^-6 M after 24 hrs using propidium iodide staining by cytofluorometry (reference value: 0.7 %); type: functional, cell-based; outline: as §1
HCT-15 = assay: Cytotoxicity against human HCT15 cells after 48 hrs by sulforhodamine B assay; type: functional; conditions: HCT-15, 48 h
[13] = Cell cycle arrest in mouse DA1-3b cells assessed as accumulation at sub-G1 phase at 10^-4 M after 24 hrs using propidium iodide staining by cytofluorometry (reference value: 0.7 %); type: functional, cell-based; outline: as §1
HCT-116 = assay: Cytotoxicity against human HCT116 cells after 48 hrs by sulforhodamine B assay; type: functional; conditions: HCT-116, 48 h
[14] = Cell cycle arrest in mouse DA1-3b cells assessed as accumulation at sub-G1 phase at 10^-5 M after 24 hrs using propidium iodide staining by cytofluorometry (reference value: 0.7 %); type: functional, cell-based; outline: as §1
HCC 2998 = assay: Cytotoxicity against human HCC2998 cells after 48 hrs by sulforhodamine B assay; type: functional; conditions: HCC 2998, 48 h
A498 = assay: Cytotoxicity against human A498 cells after 48 hrs by sulforhodamine B assay; type: functional; conditions: A498, 48 h
MDA-MB-435 = assay: Cytotoxicity against human MDA-MB-435 cells after 48 hrs by sulforhodamine B assay; type: functional; conditions: MDA-MB-435, 48 h
NCI/ADR-RES = assay: Cytotoxicity against human NCI/ADR-RES cells after 48 hrs by sulforhodamine B assay; type: functional
[15] = Cell cycle arrest in mouse DA1-3b cells assessed as accumulation at G2/M phase at 10^-6 M after 24 hrs using propidium iodide staining by cytofluorometry (reference value: 18.0 %); type: functional, cell-based; outline: as §1
[16] = Cell cycle arrest in mouse DA1-3b cells assessed as accumulation at G2/M phase at 10^-5 M after 24 hrs using propidium iodide staining by cytofluorometry (reference value: 18.0 %); type: functional, cell-based; outline: as §1

Compound: COc1ccc(C(=O)c2cc(OC)c(OC)c(OC)c2)c(OC)c1O
- IC50 [1]: 3.2 µM
- Activity [2]: Dose-dependent effect
- GI50 (OVCAR-3): 22.2 nM
- Activity [3]: 11.8%
- GI50 (EKVX): 611 nM
- GI50 (UACC-62): 27.3 nM
- GI50 (NCI-H522): < 10 nM
- GI50 (CCRF-CEM): 28.8 nM
- GI50 (SK-MEL-2): 26.6 nM
- GI50 (CAKI-1): 120 nM
- GI50 (A549 [4]): 41.3 nM
- GI50 (M14): < 10 nM
- GI50 (HL-60): 23.5 nM
- GI50 (NCI-H322M): < 10 nM
- GI50 (SK-OV-3): 89.6 nM
- GI50 (COLO 205): 6.2 µM
- GI50 (HT-29): 3.46 µM
- Activity [5]: 13.1%
- GI50 (SF-295): 19.9 nM
- GI50 (NCI-H460): 50.7 nM
- GI50 (UO-31): 48.9 nM
- Activity [6]: 26.1%
- GI50 (SN12C): 46.9 nM
- Activity [7]: 21.5%
- GI50 (A549 [8]): 41.3 nM
- Activity [9]: 25.3%
- GI50 (KM12): < 10 nM
- GI50 (MCF7): 26.4 nM
- GI50 (RXF 393): 15.9 nM
- GI50 (SK-MEL-28): 9.46 µM
- GI50 (DU-145): 20.9 nM
- GI50 (OVCAR-5): 651 nM
- GI50 (SF-268): 21.1 nM
- GI50 (MDA-MB-468): 249 nM
- Activity [10]: 11.6%
- GI50 (SF-539): 15.1 nM
- GI50 (MDA-MB-231): 24.6 nM
- GI50 (OVCAR-4): 73 nM
- GI50 (K562): < 10 nM
- Activity [11]: 24.7%
- GI50 (Hs-578T): < 10 nM
- Activity [12]: 17.5%
- GI50 (HCT-15): 10.6 nM
- Activity [13]: 36.5%
- GI50 (HCT-116): 32 nM
- Activity [14]: 30%
- GI50 (HCC 2998): 211 nM
- GI50 (A498): 2720 nM
- GI50 (MDA-MB-435): < 10 nM
- GI50 (NCI/ADR-RES): < 10 nM
- Activity [15]: 47.2%
- Activity [16]: 32.9%
